In ChEMBL document CHEMBL2016465, “Host-directed Inhibitors of Myxoviruses: Synthesis and in vitro Biochemical Evaluation” (ACS Med Chem Lett, 2011) one finds EC50 and CC50 data, which are given here for 28 compounds.

The structures appear in SMILES notation. Bounds are passed on as bounds.

For orientation: EC50 means the midpoint of the concentration-response curve. By CC50 is commonly meant the concentration that lowers cell viability or growth by half.

The subject of data set [1] is Measles morbillivirus. The data set is described as follows: Antiviral activity against Measles virus MVi/Alaska USA/16.00 genotype H2 infected in african green monkey Vero cells assessed as reduction in viral-induced cytopathogenicity. It is filed as functional, organism-based. The conditions noted are these: MVi/Alaska USA/16.00 genotype H2, Vero. A digest of the protocol: (§1)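 Run on actively dividing cells. EC50 from four-parameter variable-slope nonlinear regression, reported as the average of four experiments ± SEM. Highest concentration tested was 75 μM.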

Data set [2] has as its system unidentified influenza virus. Put plainly: Antiviral activity against Influenza virus. It is filed as functional, organism-based.
The test system of data set [3] is Vero. Put plainly: (§2) Cytotoxicity against african green monkey Vero cells after 24 hrs by MTT assay. It counts as cell-based. The conditions noted are these: chlorocebus sabaeus, vero, 24 h. A digest of the protocol: (§3)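 Run on confluent cell monolayers to reflect acute toxicity. CC50 is given as the range of two experiments. Highest concentration tested was 75 μM.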

Data set [4] concerns Human respirovirus 3. Put plainly: Antiviral activity against Human parainfluenza virus 3. It is filed as functional, organism-based.
Data set [5] relates to Paramyxoviridae. Put plainly: Antiviral activity against Paramyxovirus measured 28 to 36 hrs post infection by cell based virus yield reduction assay. It is filed as functional.
Data set [6] concerns Respiratory syncytial virus. Put plainly: Antiviral activity against Respiratory syncytial virus. It counts as functional, organism-based. The conditions noted are these: human respiratory syncytial virus.
Data set [7] concerns Measles morbillivirus. Put plainly: Antiviral activity against Measles virus MVi/Alaska USA/16.00 genotype H2 infected in african green monkey Vero cells measured 28 to 36 hrs post infection by cell based virus yield reduction assay. It is filed as functional, organism-based. The conditions noted are these: MVi/Alaska USA/16.00 genotype H2, Vero. The procedure, abridged:
as §1

For data set [8], the system named is Mumps virus. Put plainly: Antiviral activity against Mumps virus. The conditions noted are these: Mumps orthorubulavirus. It counts as functional, organism-based.
The nature of data set [9]: as §2. It is filed as cell-based. The conditions noted are these: chlorocebus sabaeus, Vero cells. A digest of the protocol: as §3
Data set [10] relates to Measles morbillivirus. The data set is described as follows: Antiviral activity against Measles virus. It is filed as functional, organism-based. A digest of the protocol:
as §1

In the case of `COc1ccc(-n2c(SC(C)C(=O)Nc3cc(Br)ccc3Br)nc3ccccc32)cc1` (racemic), in data set [1], the EC50 was determined as 1400 nM.

On to `COc1ccc(-n2c(SC(C)C(=O)Nc3ccc(C)cc3Cl)nc3ccccc32)cc1` (racemic), for which the concentration for a half-maximal effect (EC50) worked out at 10 nM in [2]; 10 nM in data set [4]; 10 nM in [5]; 10 nM in data set [6]; 30 nM in data set [7]; 200 nM in data set [1]. Further, the EC50 in data set [8] was 10 nM. Moreover, the CC50 in data set [3] was > 75000 nM.

Regarding `Cc1nnc(NC(=O)C(C)Sc2nc3ccccc3n2-c2ccc(F)cc2)nc1C` (racemic), the EC50 in [1] is 17400 nM.

In data set [9], `COc1ccc(-n2c(SC(C)C(=O)Nc3nc(C)c(Cl)cc3Cl)nc3ccccc32)cc1` (racemic) returned a CC50 at 24 h of 7250 nM. Moreover, the EC50 in data set [1] came out at 200 nM.

As to `COc1ccc(-n2c(SC(C)C(=O)Nc3ccc(Cl)cn3)nc3ccccc32)cc1` (racemic), the EC50 in data set [1] is > 75000 nM.

As to `COc1ccc(-n2c(SC(C)C(=O)Nc3ncc(C)cc3Cl)nc3ccccc32)cc1` (racemic), in data set [9], the midpoint of cytotoxicity, the CC50 at 24 h, lay at 880 nM. Further, the concentration for a half-maximal effect (EC50) in data set [1] stood at 50 nM.

`COc1ccc(-n2c(SC(C)C(=O)Nc3nc(C)c(Br)cc3Br)nc3ccccc32)cc1` (racemic) returned a CC50 at 24 h in [9] of 9700 nM. The EC50 in data set [1] came out at 500 nM.

For the compound `COc1ccc(-n2c(SC(C)C(=O)Nc3nc(C)cc(Cl)n3)nc3ccccc32)cc1` (racemic), the concentration giving a half-maximal response (EC50) in data set [1] was > 75000 nM.

As for `COc1ccc(Cn2c(NC(C)C(=O)Nc3ccc(C)cc3Cl)nc3ccccc32)cc1` (stereo not drawn), the half-maximal effective concentration (EC50) in data set [1] is > 150000 nM.

Take `COc1ccc(Cn2c(SC(C)C(=O)Nc3ccc(C)cc3Cl)nc3ccccc32)cc1` (stereo not drawn): the CC50 in [3] was > 75000 nM. Moreover, the EC50 in data set [1] came to 700 nM.

Consider `COc1ccc(-n2c(SC(C)C(=O)Nc3nc(C)cs3)nc3ccccc32)cc1` (racemic), for which the EC50 in data set [1] stood at 2800 nM.

`CC(Sc1nc2ccccc2n1-c1ccc(F)cc1)C(=O)Nc1ncc(Cl)cc1Cl` (racemic) came in with a CC50 at 24 h in data set [9] of 5900 nM. In addition, the EC50 in data set [1] came to 100 nM.

Take `COc1ccc(-n2c(S[C@H](C)C(=O)Nc3ccc(C)cc3Cl)nc3ccccc32)cc1`: in data set [1], the EC50 amounted to 200 nM.

Regarding `Cc1ccc(NC(=O)C(C)Sc2nc3ccccc3n2Cc2ccccc2)c(Cl)c1` (stereo not drawn), the CC50 in [3] is > 75000 nM. Besides, in data set [1], the EC50 was found to be 400 nM.

In the case of `COc1ccc(-n2c(S(=O)(=O)C(C)C(=O)Nc3ccc(C)cc3Cl)nc3ccccc32)cc1` (stereo not drawn), the EC50 in data set [1] is > 150000 nM.

As to `Cc1cccc(-n2c(SCC(=O)Nc3ncc(Cl)cc3Cl)nc3ccccc32)c1`, the EC50 in data set [10] came to 2100 nM.

As for `COc1ccc(-n2c(SC(C)C(=O)Nc3cc(C)nn3C)nc3ccccc32)cc1` (racemic), it took 75000 nM to reach half-maximal cytotoxicity in [3] (CC50). Moreover, in data set [1], the EC50 is 500 nM.

With `COc1ccc(-n2c(SC(C)C(=O)Nc3ncc(Cl)cc3Cl)nc3ccccc32)cc1` (stereo not drawn), the EC50 in data set [10] came to 200 nM; in [1], 350 nM. Also, the CC50 in data set [3] was > 75000 nM.

For `COc1ccc(-n2c(SC(C)C(=O)Nc3cc(C)no3)nc3ccccc32)cc1` (racemic), the CC50 in data set [3] was > 75000 nM. The EC50 in data set [1] came to 400 nM.

Consider `Cc1ccc(NC(=O)[C@H](C)Oc2nc3ccccc3n2Cc2ccccc2)c(Cl)c1`, for which, in data set [1], the EC50 was > 150000 nM.

`CCOc1ccc(-n2c(SC(C)C(=O)Nc3ncc(Cl)cc3Cl)nc3ccccc32)cc1` (racemic) returned a CC50 at 24 h in [9] of 18500 nM. The EC50 in data set [1] was 100 nM.

For the compound `COc1ccc(-n2c(SC(C)C(=O)Nc3ncc(C(F)(F)F)cc3Cl)nc3ccccc32)cc1` (racemic), the CC50 at 24 h in [9] worked out at 9200 nM. Besides, the EC50 in data set [1] worked out at 400 nM.

Consider `COc1ccc(-n2c([S+]([O-])C(C)C(=O)Nc3ccc(C)cc3Cl)nc3ccccc32)cc1` (stereo not drawn), for which the CC50 in data set [3] is > 75000 nM. For the same compound, the EC50 in data set [1] was determined as 1300 nM.

As to `COc1ccc(-n2c(SC(C)C(=O)Nc3nnc(C)c(C)n3)nc3ccccc32)cc1` (racemic), the EC50 in [1] came to 9300 nM.

On to `COc1ccc(-n2c(CCC(=O)Nc3ccc(C)cc3Cl)nc3ccccc32)cc1`, for which the EC50 in data set [1] was > 150000 nM.

In data set [10], `O=C(CSc1nc2ccccc2n1-c1ccccc1)Nc1ncc(Cl)cc1Cl` returned an EC50 of 700 nM.

With `COc1ccc(-n2c(S[C@@H](C)C(=O)Nc3ccc(C)cc3Cl)nc3ccccc32)cc1`, the EC50 in [1] was 300 nM.

Regarding `CCOc1ccc(-n2c(SC(C)C(=O)Nc3cc(C)cc(C)n3)nc3ccccc32)cc1` (racemic), the EC50 in data set [1] came to 1200 nM.
